Data as given in ChEMBL document CHEMBL1143616, “Potent and selective Aurora inhibitors identified by the expansion of a novel scaffold for protein kinase inhibition” (J Med Chem, 2005).

Tests used:
[1] = tested on: HCT-116; assay: Antiproliferation activity against human colon cancer cell line (HCT116); format: functional, cell-based
Procedure, shortened: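 HCT-116 cells seeded at 5000 cells/cm² in F12 with 10% FCS, 2 mM L-glutamine and penicillin/streptomycin, 37 °C, 5% CO₂. Next day, dilutions from a 10 mM DMSO stock were added to duplicate wells. After 72 h, cells were trypsinized and counted on a Multisizer 3 counter. Counts were expressed as % of untreated control wells, and IC50 was taken from a sigmoidal fit.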

[2] = target: T1, Aurora kinase A (Homo sapiens, UniProt O14965); assay: Inhibition of Aurora kinase A
T1 sequence (O14965 whole entry): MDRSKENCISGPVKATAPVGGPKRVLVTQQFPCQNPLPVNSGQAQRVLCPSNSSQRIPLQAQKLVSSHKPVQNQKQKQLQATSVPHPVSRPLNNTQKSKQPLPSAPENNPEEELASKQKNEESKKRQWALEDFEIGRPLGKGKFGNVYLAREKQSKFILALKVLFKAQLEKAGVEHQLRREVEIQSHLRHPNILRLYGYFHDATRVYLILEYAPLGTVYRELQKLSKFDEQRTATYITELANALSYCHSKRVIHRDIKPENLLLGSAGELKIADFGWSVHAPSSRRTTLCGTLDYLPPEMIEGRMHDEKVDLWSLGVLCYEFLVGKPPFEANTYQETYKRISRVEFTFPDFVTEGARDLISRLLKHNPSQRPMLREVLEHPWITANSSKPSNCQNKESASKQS
Procedure, shortened: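 GST-fused Aurora-A was made in insect cells and purified by GST affinity and gel filtration. Compounds were tested as 3-fold dilutions from 10 to 0.0005 µM. Reactions were stopped with EDTA and excess ATP, and substrate phosphorylation was read by streptavidin SPA bead counting.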

[3] = tested on: A2780; assay: cells; conditions: Homo sapiens
[4] = tested on: HT-29; assay: Antiproliferation activity against HT-29 cell line (HT-29); conditions: Homo sapiens
[5] = tested on: HL-60; assay: Antiproliferation activity against human HL-60 cell line
[6] = target: T2, Aurora kinase B (Homo sapiens, UniProt Q96GD4); assay: Inhibitory activity against Aurora kinase B
T2 sequence (Q96GD4 whole entry): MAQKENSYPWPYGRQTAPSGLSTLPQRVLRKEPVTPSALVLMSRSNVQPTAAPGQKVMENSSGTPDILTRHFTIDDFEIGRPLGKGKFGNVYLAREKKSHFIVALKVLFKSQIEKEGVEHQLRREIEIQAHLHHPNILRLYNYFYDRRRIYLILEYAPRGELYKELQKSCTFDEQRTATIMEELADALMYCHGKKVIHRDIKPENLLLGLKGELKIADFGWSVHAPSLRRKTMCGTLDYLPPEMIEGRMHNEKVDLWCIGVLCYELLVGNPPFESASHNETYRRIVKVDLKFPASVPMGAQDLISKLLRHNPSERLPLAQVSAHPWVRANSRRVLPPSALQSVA

[7] = target: T3, Aurora kinase C (Homo sapiens, UniProt Q9UQB9); assay: Inhibitory activity against Aurora kinase C
T3 sequence (Q9UQB9 whole entry): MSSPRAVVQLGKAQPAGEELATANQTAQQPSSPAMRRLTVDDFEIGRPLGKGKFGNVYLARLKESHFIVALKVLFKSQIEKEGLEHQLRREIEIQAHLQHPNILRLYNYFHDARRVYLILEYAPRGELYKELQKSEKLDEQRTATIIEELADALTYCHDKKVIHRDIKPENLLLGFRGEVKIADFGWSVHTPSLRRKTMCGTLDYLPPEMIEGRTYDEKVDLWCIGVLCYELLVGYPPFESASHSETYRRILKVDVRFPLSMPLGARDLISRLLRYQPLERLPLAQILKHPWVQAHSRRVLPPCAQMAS

[8] = target: T2, Aurora kinase B; assay: Inhibition of Aurora kinase B
[9] = tested on: HeLa; assay: Antiproliferation activity against HeLa cell line; conditions: Homo sapiens
[10] = target: T3, Aurora kinase C; assay: Inhibition of Aurora kinase C

Structure (SMILES) | IC50 [1] [nM] | IC50 [2] [nM] | further results
CCc1cccc(CC)c1NC(=O)N1Cc2n[nH]c(NC(=O)c3ccc(C(C)(C)C)cc3)c2C1 | 2200 | 100 | –
CC(C)(C)c1ccc(C(=O)Nc2n[nH]c3c2CN(C(=O)Cc2ccccc2)C3)cc1 | 3000 | 130 | –
CN1CCN(c2ccc(C(=O)Nc3n[nH]c4c3CN(C(=O)c3ccco3)C4)cc2)CC1 | 900 | 160 | –
CCc1cccc(CC)c1NC(=O)N1Cc2n[nH]c(NC(=O)c3ccc(N4CCN(C)CC4)cc3)c2C1 [PHA-680632] | 45 | – | IC50 [3]: 110 nM; IC50 [4]: 80 nM; IC50 [5]: 130 nM; IC50 [6]: 135 nM; IC50 [7]: 120 nM; IC50 [8]: 135 nM; IC50 [9]: 410 nM; IC50 [10]: 120 nM

The remaining compounds from weak to strong by IC50 [1], led by results:

IC50 [1] [nM] | IC50 [2] [nM] | Structure (SMILES) | further results
2100 | 41 | CC(C)(C)c1ccc(C(=O)Nc2n[nH]c3c2CN(C(=O)c2ccco2)C3)cc1 | –
2000 | 5 | CC(C)(C)c1ccc(C(=O)Nc2[nH]nc3c2CN(C(=O)Cc2ccsc2)C3)cc1 | –
570 | 65 | CN1CCN(c2ccc(C(=O)Nc3[nH]nc4c3CN(C(=O)Cc3ccsc3)C4)cc2)CC1 | –
